# Reference: ChEMBL document CHEMBL3526062, “Role of human UDP-glucuronosyltransferases in the biotransformation of the triazoloacridinone and imidazoacridinone antitumor agents C-1305 and C-1311: highly selective substrates for UGT1A10” (Drug Metab Dispos, 2012)
# Legend:
# Assay type in all cases: ADME
# [1] = system: CCN(CC)CCNc1ccc2ncn3c4ccc(O)cc4c(=O)c1c23; test: (§1) Activity of human recombinant UGT1A10 D396A mutant expressed in baculovirus-infected Sf9 cells assessed as enzyme-mediated glucuronidation after 60 mins by Michaelis-Menten equation in presence of 3 mM UDP-GlcUA
# How it was run: (§2)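 Membrane fractions (5 μg) holding wild-type or point-mutant UGT1A10 incubated with increasing substrate concentrations and 3 mM UDP-GlcUA, 60 min, 37°C; products by HPLC. Kinetic constants from curve fits of three determinations; Km in μM, Vmax in nmol/mg protein/min.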
# [2] = system: CN(C)CCCNc1ccc2nnn3c4ccc(O)cc4c(=O)c1c23; test: as §1; how it was run: as §2
# [3] = system: CCN(CC)CCNc1ccc2ncn3c4ccc(O)cc4c(=O)c1c23; test: (§3) Activity of human recombinant UGT1A10 V92A mutant expressed in baculovirus-infected Sf9 cells assessed as enzyme-mediated glucuronidation after 60 mins by Michaelis-Menten equation in presence of 3 mM UDP-GlcUA; how it was run: as §2
# [4] = system: CN(C)CCCNc1ccc2nnn3c4ccc(O)cc4c(=O)c1c23; test: as §3; how it was run: as §2
# [5] = substrate: CCN(CC)CCNc1ccc2ncn3c4ccc(O)cc4c(=O)c1c23; test: (§4) Activity of human recombinant UGT1A10 expressed in baculovirus-infected Sf9 cells assessed as enzyme-mediated glucuronidation after 60 mins by Michaelis-Menten equation in presence of 3 mM UDP-GlcUA
# How it was run: (§5)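 Recombinant UGT membrane protein (5 μg; His-tagged UGT1A levels normalized by anti-His Western blot) or single-donor microsomes (20 μg) incubated with substrate 5–1000 μM and 3 mM UDP-GlcUA in […] pH 7.4, 5 mM MgCl2, 5 mM saccharolactone, 2% DMSO, 60 min, 37°C. Ethanol stop, centrifuged, HPLC-UV. Initial velocities fitted to Michaelis-Menten, Hill or substrate-inhibition models; three determinations.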
# [6] = substrate: CN(C)CCCNc1ccc2nnn3c4ccc(O)cc4c(=O)c1c23; test: as §4; how it was run: as §5
# [7] = substrate: CCN(CC)CCNc1ccc2ncn3c4ccc(O)cc4c(=O)c1c23; test: (§6) Activity of human recombinant UGT1A9 expressed in baculovirus-infected Sf9 cells assessed as enzyme-mediated glucuronidation after 60 mins by Michaelis-Menten equation in presence of 3 mM UDP-GlcUA; how it was run: as §5
# [8] = substrate: CN(C)CCCNc1ccc2nnn3c4ccc(O)cc4c(=O)c1c23; test: as §6; how it was run: as §5
# [9] = substrate: CN(C)CCCNc1ccc2nnn3c4ccc(O)cc4c(=O)c1c23; test: Activity of human recombinant UGT1A7 expressed in baculovirus-infected Sf9 cells assessed as enzyme-mediated glucuronidation after 60 mins by Michaelis-Menten equation in presence of 3 mM UDP-GlcUA
# [10] = substrate: CCN(CC)CCNc1ccc2ncn3c4ccc(O)cc4c(=O)c1c23; test: (§7) Activity of human recombinant UGT1A1 expressed in baculovirus-infected Sf9 cells assessed as enzyme-mediated glucuronidation after 60 mins by Michaelis-Menten equation in presence of 3 mM UDP-GlcUA; how it was run: as §5
# [11] = substrate: CN(C)CCCNc1ccc2nnn3c4ccc(O)cc4c(=O)c1c23; test: as §7; how it was run: as §5
molecule,measurement,setting,value
UDP-glucuronosyltransferase 1A10 (Homo sapiens; D396A),Km,[1],75.4 µM
same,Vmax,[1],0.00078 µmol/min
same,Km,[2],47.6 µM
same,Vmax,[2],0.00199 µmol/min
UDP-glucuronosyltransferase 1A10 (Homo sapiens; V92A),Km,[3],40.7 µM
same,Vmax,[3],0.00025 µmol/min
same,Km,[4],64.7 µM
same,Vmax,[4],0.00073 µmol/min
UDP-glucuronosyltransferase 1A10 (Homo sapiens) (protein) MARAGWTSPVPLCVCLLLTCGFAEAGKLLVVPMDGSHWFTMQSVVEKLILRGHEVVVVMPEVSWQLERSLNCTVKTYSTSYTLEDQNREFMVFAHAQWKAQAQSIFSLLMSSSSGFLDLFFSHCRSLFNDRKLVEYLKESSFDAVFLDPFDTCGLIVAKYFSLPSVVFTRGIFCHHLEEGAQCPAPLSYVPNDLLGFSDAMTFKERVWNHIVHLEDHLFCQYLFRNALEIASEILQTPVTAYDLYSHTSIWLLRTDFVLDYPKPVMPNMIFIGGINCHQGKPLPMEFEAYINASGEHGIVVFSLGSMVSEIPEKKAMAIADALGKIPQTVLWRYTGTRPSNLANNTILVKWLPQNDLLGHPMTRAFITHAGSHGVYESICNGVPMVMMPLFGDQMDNAKRMETKGAGVTLNVLEMTSEDLENALKAVINDKSYKENIMRLSSLHKDRPVEPLDLAVFWVEFVMRHKGAPHLRPAAHDLTWYQYHSLDVIGFLLAVVLTVAFITFKCCAYGYRKCLGKKGRVKKAHKSKTH,Km,[5],70.6 µM
same,Vmax,[5],0.000624 µmol/min
same,Km,[6],94.1 µM
same,Vmax,[6],0.00256 µmol/min
UDP-glucuronosyltransferase 1A9 (Homo sapiens) (protein) MACTGWTSPLPLCVCLLLTCGFAEAGKLLVVPMDGSHWFTMRSVVEKLILRGHEVVVVMPEVSWQLGRSLNCTVKTYSTSYTLEDLDREFKAFAHAQWKAQVRSIYSLLMGSYNDIFDLFFSNCRSLFKDKKLVEYLKESSFDAVFLDPFDNCGLIVAKYFSLPSVVFARGILCHYLEEGAQCPAPLSYVPRILLGFSDAMTFKERVRNHIMHLEEHLLCHRFFKNALEIASEILQTPVTEYDLYSHTSIWLLRTDFVLDYPKPVMPNMIFIGGINCHQGKPLPMEFEAYINASGEHGIVVFSLGSMVSEIPEKKAMAIADALGKIPQTVLWRYTGTRPSNLANNTILVKWLPQNDLLGHPMTRAFITHAGSHGVYESICNGVPMVMMPLFGDQMDNAKRMETKGAGVTLNVLEMTSEDLENALKAVINDKSYKENIMRLSSLHKDRPVEPLDLAVFWVEFVMRHKGAPHLRPAAHDLTWYQYHSLDVIGFLLAVVLTVAFITFKCCAYGYRKCLGKKGRVKKAHKSKTH,Km,[7],63.3 µM
same,Vmax,[7],0.000206 µmol/min
same,Km,[8],54.6 µM
same,Vmax,[8],0.000201 µmol/min
UDP-glucuronosyltransferase 1A7 (Homo sapiens) (protein) MARAGWTGLLPLYVCLLLTCGFAKAGKLLVVPMDGSHWFTMQSVVEKLILRGHEVVVVMPEVSWQLGRSLNCTVKTYSTSYTLEDQDREFMVFADARWTAPLRSAFSLLTSSSNGIFDLFFSNCRSLFNDRKLVEYLKESCFDAVFLDPFDACGLIVAKYFSLPSVVFARGIFCHYLEEGAQCPAPLSYVPRLLLGFSDAMTFKERVWNHIMHLEEHLFCPYFFKNVLEIASEILQTPVTAYDLYSHTSIWLLRTDFVLEYPKPVMPNMIFIGGINCHQGKPVPMEFEAYINASGEHGIVVFSLGSMVSEIPEKKAMAIADALGKIPQTVLWRYTGTRPSNLANNTILVKWLPQNDLLGHPMTRAFITHAGSHGVYESICNGVPMVMMPLFGDQMDNAKRMETKGAGVTLNVLEMTSEDLENALKAVINDKSYKENIMRLSSLHKDRPVEPLDLAVFWVEFVMRHKGAPHLRPAAHDLTWYQYHSLDVIGFLLAVVLTVAFITFKCCAYGYRKCLGKKGRVKKAHKSKTH,Km,[9],29.3 µM
same,Vmax,[9],0.000306 µmol/min
UDP-glucuronosyltransferase 1A1 (Homo sapiens) (protein) MAVESQGGRPLVLGLLLCVLGPVVSHAGKILLIPVDGSHWLSMLGAIQQLQQRGHEIVVLAPDASLYIRDGAFYTLKTYPVPFQREDVKESFVSLGHNVFENDSFLQRVIKTYKKIKKDSAMLLSGCSHLLHNKELMASLAESSFDVMLTDPFLPCSPIVAQYLSLPTVFFLHALPCSLEFEATQCPNPFSYVPRPLSSHSDHMTFLQRVKNMLIAFSQNFLCDVVYSPYATLASEFLQREVTVQDLLSSASVWLFRSDFVKDYPRPIMPNMVFVGGINCLHQNPLSQEFEAYINASGEHGIVVFSLGSMVSEIPEKKAMAIADALGKIPQTVLWRYTGTRPSNLANNTILVKWLPQNDLLGHPMTRAFITHAGSHGVYESICNGVPMVMMPLFGDQMDNAKRMETKGAGVTLNVLEMTSEDLENALKAVINDKSYKENIMRLSSLHKDRPVEPLDLAVFWVEFVMRHKGAPHLRPAAHDLTWYQYHSLDVIGFLLAVVLTVAFITFKCCAYGYRKCLGKKGRVKKAHKSKTH,Km,[10],28.9 µM
same,Vmax,[10],0.000115 µmol/min
same,Km,[11],149 µM
same,Vmax,[11],0.000262 µmol/min
